Published values gathered from unrelated publications.
Compare with care: the assays were run in different laboratories.
Target: Phosphatidylinositol 4-phosphate 5-kinase type-1 alpha (PIP5K1A, Homo sapiens, UniProt Q99755)

CN1CCN(C(=O)c2ccc(NC(=O)Nc3ccc(N(C)c4ccnc(Nc5ccc(CS(C)(=O)=O)cc5)n4)cc3)cc2)CC1
remaining binding (binding; 1 µM): 9.3%

C[C@]1(O)CCCN(c2nc(Nc3ccc(S(=O)(=O)N[C@H]4CC[C@H](CN5CCN(c6ccc(C7CCC(=O)NC7=O)cc6F)CC5)CC4)cc3F)ncc2C(F)(F)F)C1 (stereo partly shown)
remaining binding (binding; competition with immobilised ligand; 1 µM): 94%

CC(C)S(=O)(=O)c1ccc2nccc(Nc3ccc4sc(C5CCCC5)nc4c3)c2c1
activity vs control (enzyme activity; inhibitor; 1 µM): 104%

C1=C/COCc2cc(ccc2OCCN2CCCC2)Nc2nccc(n2)-c2cccc(c2)COC/1
remaining binding (binding; 0.1 µM): 20%

CCCCC(=O)Nc1ccc(-c2ccc3ncn(CCC)c(=O)c3c2)cn1
remaining binding (binding; competition with immobilised ligand; 0.5 µM): 100%

C[C@]1(O)CCCN(c2nc(Nc3ccc(S(=O)(=O)N[C@H]4CC[C@H](CN5CCN(c6ccc(C7CCC(=O)NC7=O)cc6F)CC5)CC4)cc3Cl)ncc2C(F)(F)F)C1 (stereo partly shown)
remaining binding (binding; competition with immobilised ligand; 1 µM): 93%

C=CC(=O)N1CCC([C@@H]2CCNc3c(C(N)=O)c(-c4ccc(Oc5ccccc5)cc4)nn32)CC1
inhibition (enzyme activity; inhibitor; 1 µM): 16%

COc1ccc2[nH]c3c4[nH]c5ccc(OC)cc5c4c4c(c3c2c1)C(=O)NC4=O
remaining binding (binding; 1 µM): 100%

CC#CC(=O)N1CCC[C@H]1c1nc(-c2ccc(C(=O)Nc3ccccn3)cc2)c2c(N)nccn12
inhibition (enzyme activity; inhibitor; 1 µM): 12%

COc1ccc2oc(-c3ccc4nc(N)oc4c3)c/c(=N\c3ccccc3NC(=O)CCN)c2c1
remaining binding (binding; 1 µM): 95%
